Data reported in ChEMBL document CHEMBL1132688, “Synthesis of a series of 4-benzyloxyaniline analogues as neuronal N-type calcium channel blockers with improved anticonvulsant and analgesic properties” (J Med Chem, 1999).
≈ marks a conversion by molar mass, not a printed value.

Key:
[1] = target: Voltage-dependent N-type calcium channel subunit alpha-1B (Homo sapiens, UniProt Q00975); test: Inhibition of N-type calcium channels in IMR32 human neuroblastoma cells; assay type: functional
Outline: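 Differentiated IMR32 cells (dibutyryl cAMP 1 mM + BrdU 2.5 μM, 7–13 days), Indo-1 AM loaded; 10 min compound preincubation at 30 °C with 5 μM nitrendipine; high-K+ depolarization, fluorescence ratio 400/490 nm (ex 350 nm). Percent inhibition of K+-evoked Ca2+ rise; IC50 from five-point curves, four-parameter logistic fit.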

[2] = solubility at pH 7.4; assay type: physicochemical; conditions: buffer
Outline: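 DMSO solution diluted 20-fold into PBS with 25 mM potassium phosphate pH 7.4 (final 5% DMSO) to precipitate; stirred 1 h at 22 °C, centrifuged 20000g 5 min; supernatant quantified by HPLC against DMSO standard.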

[3] = solubility at pH 4; assay type: physicochemical; conditions: buffer
Mus musculus [4] = species: Mus musculus; test: Anticonvulsant activity against audiogenic seizure model using DBA/2 mice; assay type: functional
Outline: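 Male DBA/2 mice, 3–4 weeks old (6.5–12 g, 20–23 days); iv dosing into retro-orbital sinus, tested 15 or 45 min later. Sound stimulus in enclosed chamber until tonic extension or max 60 s. Tonic seizure occurrence used for ED50 by probit analysis; each mouse used once per time/dose point.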

Mus musculus [5] = test: Anticonvulsant activity at 10 mg/kg tested against audiogenic seizure model using DBA/2 mice; assay type: functional
Outline: (§1)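 Male DBA/2 mice, 3–4 weeks old (6.5–12 g, 20–23 days), n = 5 per dose, given iv into retro-orbital sinus; tested 15 or 45 min post-dose with sound stimulus until tonic extension or max 60 s. Value is percentage of mice without tonic seizure.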

Mus musculus [6] = test: Anticonvulsant activity at 30 mg/kg tested against audiogenic seizure model using DBA/2 mice; assay type: functional; outline: as §1

Chain of Voltage-dependent N-type calcium channel subunit alpha-1B (Q00975 whole entry): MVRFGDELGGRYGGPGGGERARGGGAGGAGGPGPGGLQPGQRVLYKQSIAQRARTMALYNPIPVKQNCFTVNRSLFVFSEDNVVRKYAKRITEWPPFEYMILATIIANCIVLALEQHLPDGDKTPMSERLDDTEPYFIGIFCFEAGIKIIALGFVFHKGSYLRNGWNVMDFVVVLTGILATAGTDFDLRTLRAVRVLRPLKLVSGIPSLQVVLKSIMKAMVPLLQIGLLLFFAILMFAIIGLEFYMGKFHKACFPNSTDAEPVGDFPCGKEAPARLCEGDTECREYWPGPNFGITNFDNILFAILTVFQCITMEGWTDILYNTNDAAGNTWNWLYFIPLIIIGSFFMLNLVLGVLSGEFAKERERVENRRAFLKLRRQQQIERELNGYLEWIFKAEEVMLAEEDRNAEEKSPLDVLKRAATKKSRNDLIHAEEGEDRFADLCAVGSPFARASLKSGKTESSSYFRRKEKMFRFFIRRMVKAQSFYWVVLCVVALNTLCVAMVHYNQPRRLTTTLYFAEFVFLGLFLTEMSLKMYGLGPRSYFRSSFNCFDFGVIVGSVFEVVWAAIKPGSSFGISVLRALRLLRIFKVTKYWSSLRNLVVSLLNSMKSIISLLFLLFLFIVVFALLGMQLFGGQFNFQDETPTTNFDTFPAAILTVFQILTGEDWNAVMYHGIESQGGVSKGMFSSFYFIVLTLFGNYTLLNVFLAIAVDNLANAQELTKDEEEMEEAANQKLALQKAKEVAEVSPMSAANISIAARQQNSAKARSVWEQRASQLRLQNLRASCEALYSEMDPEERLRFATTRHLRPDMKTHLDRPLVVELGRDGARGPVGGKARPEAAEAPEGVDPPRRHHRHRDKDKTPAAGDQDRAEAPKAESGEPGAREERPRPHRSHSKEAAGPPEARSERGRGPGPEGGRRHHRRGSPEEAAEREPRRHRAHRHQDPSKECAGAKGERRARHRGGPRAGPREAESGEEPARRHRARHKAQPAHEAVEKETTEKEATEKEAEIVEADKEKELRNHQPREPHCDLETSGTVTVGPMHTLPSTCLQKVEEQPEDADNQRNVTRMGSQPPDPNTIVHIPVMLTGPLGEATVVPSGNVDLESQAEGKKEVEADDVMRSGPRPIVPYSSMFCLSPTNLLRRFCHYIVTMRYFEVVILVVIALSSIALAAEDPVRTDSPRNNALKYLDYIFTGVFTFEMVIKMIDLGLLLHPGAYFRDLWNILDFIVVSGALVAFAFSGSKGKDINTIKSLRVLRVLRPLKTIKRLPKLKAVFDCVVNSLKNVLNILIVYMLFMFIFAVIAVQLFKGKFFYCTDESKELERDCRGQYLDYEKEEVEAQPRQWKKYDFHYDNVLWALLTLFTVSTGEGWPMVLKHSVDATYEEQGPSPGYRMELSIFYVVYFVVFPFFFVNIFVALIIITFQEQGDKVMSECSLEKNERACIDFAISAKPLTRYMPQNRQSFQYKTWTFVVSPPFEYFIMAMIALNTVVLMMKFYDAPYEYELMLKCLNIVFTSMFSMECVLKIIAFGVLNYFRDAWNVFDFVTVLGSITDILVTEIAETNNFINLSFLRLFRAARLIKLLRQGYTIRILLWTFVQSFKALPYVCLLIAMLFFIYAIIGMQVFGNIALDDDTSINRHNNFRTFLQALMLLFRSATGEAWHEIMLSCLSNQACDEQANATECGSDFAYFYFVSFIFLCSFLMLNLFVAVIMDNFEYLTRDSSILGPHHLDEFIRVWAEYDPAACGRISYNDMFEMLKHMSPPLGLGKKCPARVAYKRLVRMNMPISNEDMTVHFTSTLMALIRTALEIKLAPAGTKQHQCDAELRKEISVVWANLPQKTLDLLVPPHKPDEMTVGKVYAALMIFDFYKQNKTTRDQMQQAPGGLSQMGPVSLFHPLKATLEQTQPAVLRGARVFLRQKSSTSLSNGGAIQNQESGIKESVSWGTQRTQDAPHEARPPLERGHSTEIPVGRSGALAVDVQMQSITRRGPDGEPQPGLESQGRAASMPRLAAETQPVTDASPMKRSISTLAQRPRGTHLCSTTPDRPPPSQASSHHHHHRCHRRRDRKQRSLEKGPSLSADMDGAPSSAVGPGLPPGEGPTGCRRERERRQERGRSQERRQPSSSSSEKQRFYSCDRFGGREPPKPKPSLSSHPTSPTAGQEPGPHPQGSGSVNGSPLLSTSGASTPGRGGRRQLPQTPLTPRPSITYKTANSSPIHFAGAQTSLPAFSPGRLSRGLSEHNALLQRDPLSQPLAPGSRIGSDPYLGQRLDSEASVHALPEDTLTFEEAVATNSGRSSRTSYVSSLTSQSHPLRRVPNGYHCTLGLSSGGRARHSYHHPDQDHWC

| IC50 [1] [nM] | Structure (SMILES) | Anticonulsant activity (Mus musculus [6]) [%] | other results |
| --- | --- | --- | --- |
| 1500 | CC(C)=CCN(c1ccc(OCc2ccccc2)cc1)C1CCCN(C(=O)[C@H](CC(C)C)NC(=O)N2CCCCCC2)C1 (stereo partly drawn) | – | – |
| 4600 | CC(C)C[C@H](NC(=O)N1CCCCCC1)C(=O)N1CCC(N(CCC(C)O)c2ccc(OCc3ccccc3)cc2)CC1 (stereo partly drawn) | – | solubility [2]: 4 µM (≈ 2.37 µg/mL) |
| – | CC(C)=CCN(c1ccc(OCc2ccccc2)cc1)C1CCN(C(=O)[C@H](CC(C)C)NCCC(C)C)CC1 | – | Anticonulsant activity (Mus musculus [5]): 20% |
| – | CC(C)C[C@H](NC(=O)N1CCCCCC1)C(=O)N1CCC(Nc2ccc(OCc3ccccc3)cc2)CC1 | 60 | – |
| – | CC(C)=CCN(c1ccc(OCc2ccccc2)cc1)C1CCN(C(=O)[C@H](CC(C)C)NC(=O)N2CCCCCC2)CC1 | 0 | – |
| 1000 | CC(C)=CCN(C[C@H](C)NC(=O)[C@H](CC(C)C)NC(=O)N1CCCCCC1)c1ccc(OCc2ccccc2)cc1 | – | – |
| – | CCN(c1ccc(OCc2ccccc2)cc1)C1CCN(C(=O)[C@H](CC(C)C)NC(=O)N2CCCCCC2)CC1 | 0 | – |

| Structure (SMILES) | IC50 [1] [nM] | Anticonulsant activity (Mus musculus [6]) [%] | other results |
| --- | --- | --- | --- |
| CC(C)=CCN(c1ccc(OCc2ccccc2)cc1)C1CCN(C(=O)[C@@H](N)CC(C)C)CC1 | 670 | – | solubility [3]: 100000 µM (≈ 46400 µg/mL); solubility [2]: 87 µM (≈ 40.3 µg/mL); ED50 (Mus musculus [4]): 6 mg/kg |
| CC(C)=CCN(c1ccc(OCc2ccccc2)cc1)C1CCNCC1 | 4700 | – | – |
